# Compounds with a hit are over-represented: about 2.6% of the library has one in this group of screens.
# PvdQ inh – P. aeruginosa PvdQ acylase inhibitors, primary screen, biochemical, fluorescence, plate reader and imaging, single point | PvdQ acylase [Pseudomonas aeruginosa LESB58] | purified PvdQ acylase | inhibition, % at 10 µM | hit rate 0.063% among 340,000 | AID 488965, 2010; in the data active = inhibition above about 30%, passing the limit was not always enough; inconclusive = no clear call, values can overlap the other calls;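 also: 0% = vehicle neutral wells and 100% = reference inhibitor wells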
# dFosB activator – activators of delta FosB homodimer, primary screen, biochemical, fluorescence polarization, TAMRA-CDK5 oligo, single point. purified delta FosB; percent of positive-control signal above neutral wells. activation, % at 25 µM. hit rate 0.99% among 340,000. AID 493131, 2011;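 active = mean activation above about 17%, with every replicate also reaching it, limit read from the data, passing the limit was not always enough; inconclusive = only one of the two conditions met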
# SR-BI DiI-HDL act – activators of SR-BI mediated DiI-HDL uptake, primary screen, ldlA[mSR-BI] CHO cells, DiI fluorescence | 3 h; 100 = double the neutral-control signal | activation, % at 12.5 µM | hit rate 0.096% among 320,000;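 active = mean replicate activation of at least 60% and every replicate at or above 60%; inconclusive = mean or all-replicate condition met, but not both; inactive = mean below 60% and not all replicates reaching 60%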;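 also: 0% = median plate neutral-control signal and 100% = twice that signal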
#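 Assay system: LDL receptor-deficient CHO ldlA cells overexpressing murine SR-BI / Medium: BSA-supplemented, HEPES-buffered Ham's F12, pH 7.4 / Probe or stimulus: DiI-labelled HDL at 10 µg/mL final / Timing: compound with DiI-HDL co-incubation, 3 h at 37 °C / Technique: bottom-read cell fluorescence after medium removal, ex 550/em 595 nm / Measure: HDL uptake via cellular fluorescence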
# rRNA inh HTS – reduced GFP signal of wild-type E. coli, primary screen, bacterial rRNA inhibitor project, GFP/RFP fluorescence, OD600, single point | E. coli WT GFP vs humanized-ribosome RFP mutants, 24 h; hits give low values; DMSO median 0, no signal -100 | GFP signal change (wild-type ribosome), % (test concentration not listed) | hit rate 1.6% among 350,000 | AID 720706, 2013;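 active = significant combined selectivity score with lowered wild-type GFP, culture density cut under 30%, mutant RFP and density less affected; inactive = any of these conditions unmet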
# SR-BI HDL uptake – inhibitors of SR-BI mediated HDL lipid uptake, primary screen, ldlA[mSR-BI] cells, fluorescence, single point; ldlA[mSR-BI] CHO cells, DiI-HDL uptake fluorescence, 3 h; hit rate 0.96% among 320,000; inhibition, % at 12.5 µM; AID 488896, 2010; Scavenger receptor class B member 1 (Mus musculus), Q61009;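 active = mean replicate inhibition of at least 70% and a set share of replicates each scoring 70 or more; inconclusive = meets just one of the two criteria; inactive = fails both criteria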;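 also: 0% = median of neutral control wells and 100% = median of positive control wells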
# Target sequence (Q61009 whole entry, looked up): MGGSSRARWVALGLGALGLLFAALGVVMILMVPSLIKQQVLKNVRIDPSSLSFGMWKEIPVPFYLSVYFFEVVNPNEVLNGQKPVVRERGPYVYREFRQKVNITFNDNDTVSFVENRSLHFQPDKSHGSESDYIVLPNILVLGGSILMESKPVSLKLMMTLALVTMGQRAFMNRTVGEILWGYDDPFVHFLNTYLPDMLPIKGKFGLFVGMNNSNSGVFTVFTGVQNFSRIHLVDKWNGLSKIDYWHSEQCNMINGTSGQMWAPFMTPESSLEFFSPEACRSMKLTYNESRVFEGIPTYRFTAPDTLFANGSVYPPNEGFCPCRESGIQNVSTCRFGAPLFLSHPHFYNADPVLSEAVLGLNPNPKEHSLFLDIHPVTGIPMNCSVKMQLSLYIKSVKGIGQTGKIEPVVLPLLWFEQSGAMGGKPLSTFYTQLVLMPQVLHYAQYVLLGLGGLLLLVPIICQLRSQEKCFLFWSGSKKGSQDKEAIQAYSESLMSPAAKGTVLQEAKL
# XiGFP reactiv – activators of inactive X chromosome reactivation, primary screen, imaging, XiGFP fibroblasts, GFP high-content imaging, set 2. XiGFP mouse fibroblasts, % GFP-positive cells imaging, 3 d; cells co-treated with 5-aza-dC sensitizer; scaled so ellipticine positive control = 100%. activation, % at 7.58 µM. hit rate 0.055% among 360,000;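 active = mean normalized replicate activation at least 10% and every replicate at or above 10%; inconclusive = only one of the two criteria met; inactive = mean below 10% and not all replicates reach 10%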;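 also: 0% = median of on-plate neutral control wells and 100% = ellipticine 6 µM median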
#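 assay system = SV40-immortalized XiGFP fibroblast cells, line 68-5-11 | buffer or medium = DMEM plus 5-aza-dC sensitizer | doses = single-point pinned compound dosing | times = 3-day compound exposure, then 15 min fixation at room temperature | benchmarks = positive control ellipticine, 6 µM final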
# * marks the source's active call; other numbers are inactive results; ? = inconclusive; / = no result given.
SMILES,PvdQ inh,dFosB activator,SR-BI DiI-HDL act,rRNA inh HTS,SR-BI HDL uptake,XiGFP reactiv
CC1(C)CC2(CC(c3cccs3)c3cc(Cl)c(O)cc3O2)NC(=S)N1 (stereo unspecified),-6.5,-3.3,-89.9,/,89.9*,/
COc1ccc(NS(=O)(=O)c2cc(NC(=O)c3ccccc3)ccc2N2CCOCC2)cc1,-5.6,-6.1,-11.0,-3.2,11.0,0.0
COc1ccc(-c2cc(C(=O)NCc3ccc(C(F)(F)F)cc3)[nH]n2)c(C)c1,/,/,/,-20.5*,/,0.3
c1ccc(-c2[nH]ncc2CN2CCN(Cc3ccc4c(c3)OCO4)CC2)cc1,-11.8,-11.3,15.5,-46.8*,-15.5,0.0
CCC(=O)N1CCCCN2[C@H](CO)[C@H](c3ccc(-c4cccc(C(=O)N(C)C)c4)cc3)[C@@H]2C1,/,/,/,6.2,/,0.1
CC(NC(=O)c1ccc(CS(=O)(=O)c2ccc(Cl)cc2)o1)c1ccc2c(c1)OCCO2 (stereo unspecified),-17.5,-5.9,-12.4,-17.1*,12.4,/
Cc1nc(Sc2ccc(Cl)cc2)c(C#N)c(C)c1[N+](=O)[O-],-10.3,-5.7,16.3,-20.2*,-16.3,0.2
Cc1ccc(C(=O)Nc2ccc(C(=O)N/N=C/c3c[nH]c4ccccc34)cc2)cc1,-8.9,5.4,-93.9,/,93.9*,-0.1
COc1ccccc1N1CCN(C(=O)CSc2nc3ccccc3[nH]2)CC1,-9.0,-1.2,-11.8,-40.5*,11.8,/
Cc1ccc(S(=O)(=O)N/N=C/c2ccc(O)cc2O)cc1[N+](=O)[O-],4.8,-1.7,-3.2,3.1,3.2,-0.2
COc1cc(/C=C2/C(=N)N3C=CSC3=NC2=O)ccc1OCCCOc1ccccc1C,1.5,-2.5,-61.8,-5.2,61.8,/
C=C(CN(C)C)C(=O)c1ccc(C)cc1C,-14.7,-5.2,-85.0,-7.1,85.0*,0.0
O=C(N1CCN(c2ccccc2F)CC1)C1(S(=O)(=O)c2ccc(Cl)cc2)CC1,-6.8,-4.2,13.3,-4.3,-13.3,0.1
COc1cccc(C(=O)NNC(=O)Cc2ccc(Cl)cc2)c1,-9.0,3.2,-2.8,-20.6*,2.8,0.0
COc1ccc(C(=O)Nc2cccc(-c3ccc(N4CCOCC4)nn3)c2)cc1,-9.4,-6.7,-14.8,-8.5,14.8,0.2
O=C(O)c1ccc(S(=O)(=O)c2ccc3c(c2)C(=O)N(c2ccc(O)cc2)C3=O)cc1,-3.3,1.3,/,-35.8*,/,-0.2
O=[N+]([O-])c1ccc(N/N=C/c2c[nH]c3ccccc23)cc1,-2.5,-0.5,-92.2,/,92.2*,/
O=C(NNC(=O)c1cc(Cl)ccc1O)c1cccc(S(=O)(=O)N2CCOCC2)c1,-0.7,-5.0,-106.9,-14.2,106.9*,0.7
COc1ccc(N(C)S(=O)(=O)c2ccc(Cl)c(C(=O)NNC(=O)c3ccccc3O)c2)cc1,-16.3,-5.1,-79.2,-18.8,79.2*,0.6
CC(=O)C1=C(c2ccccc2)OC(N)=C(C#N)C1c1ccccc1F (stereo unspecified),-0.7,-0.3,16.7,-46.6*,-16.7,-0.1
O=C(O)c1ccc(NC(=O)c2ccc3c(c2)C(=O)N(c2ccccc2)C3=O)cc1,3.2,2.1,4.8,5.7,-4.8,0.2
CC1(C)CC(=O)C(C=NCC(N)=O)=C(O)C1,-0.5,4.6,5.5,-22.6*,-5.5,/
Cc1ccc(C(=O)O/N=C/c2c(C)nn(C)c2Cl)cc1,0.6,-10.1,14.1,-2.4,-14.1,-0.6
C[C@H](O)[C@@H]1CN2CCc3c([nH]c4c(-c5ccccc5)cccc34)[C@@H]2C[C@@H]1N(C)C(=S)NCCc1ccccc1,/,/,/,-30.2*,/,0.4
COc1ccc(Br)cc1/C=C/C(=O)Nc1ccc2ccccc2c1,-12.5,4.3,-50.2,-2.6,50.2,-0.1
SMILES,PvdQ inh,dFosB activator,SR-BI DiI-HDL act,rRNA inh HTS,SR-BI HDL uptake,XiGFP reactiv
C#CCSc1nnc(-c2ccc([N+](=O)[O-])cc2)o1,13.9,-0.8,30.7,3.8,-30.7,0.0
O=C(Cc1ccccc1)N1CC[C@@H]2[C@H](CO)Nc3ccc(-c4cccc(F)c4)cc3[C@@H]21,/,/,/,-54.5,/,0.0
Cc1sc(NC(=O)c2ccco2)nc1-c1ccc2c(c1)CC(C)N2C(=O)C1CC1 (stereo unspecified),5.4,-8.5,-78.7,-10.0,78.7*,/
Cn1c(N)c(Sc2ccccc2[N+](=O)[O-])c(=O)n(C)c1=O,7.6,-7.1,/,8.0,/,0.0
O=C(CSCc1ccc([N+](=O)[O-])cc1)N/N=C/c1ccncc1,-7.5,0.6,8.3,6.5,-8.3,0.3
Clc1ccc(/C=N/c2c(-c3ccc(Cl)cc3)nc3n2CCS3)cc1,-25.0,-15.9,-88.9,/,88.9*,/
COc1cc(C(=O)Nc2ccc(N(C)C)cc2)cc(OC)c1OC,-14.0,-9.4,-45.8,/,45.8,/
COc1cccc(/C=N/NC(=O)c2ccc(N3CCCC3=O)cc2)c1,2.9,-15.6,/,-19.0*,/,0.2
O=C(NCC1CC1)c1cc([N+](=O)[O-])cc([N+](=O)[O-])c1,67.9*,5.7,18.2,7.4,-18.2,0.0
O=C(Nc1cccc(O)c1)c1cccc(S(=O)(=O)N2CCCCCC2)c1,-13.1,-2.4,2.5,-11.6,-2.5,-0.1
COc1ccc(CNc2oc(COc3ccc(Cl)cc3)nc2C#N)cc1,-14.4,-7.4,1.1,/,-1.1,/
C/C(CS(=O)(=O)c1ccc(Cl)cc1)=N/NC(N)=S,-2.6,-10.7,-56.5,9.8,56.5,0.0
O=C(Nc1ccccc1)Nc1sccc1-c1nc2ccccc2s1,-4.1,-3.4,-59.9,-20.8*,59.9,0.0
CCN=C1S/C(=C\c2cc(Cl)c(OC)c(OC)c2)C(=O)N1CC,13.1,-2.6,-77.1,8.8,77.1*,0.0
COc1ccccc1CN1C(=O)[C@@H]2Cc3c([nH]c4ccccc34)C(C)(C)N2C1=O,-13.7,0.5,-76.2,-8.0,76.2*,0.1
CCC(C)n1ncn(-c2ccc(N3CCN(c4ccc(O)cc4)CC3)cc2)c1=O (stereo unspecified),-10.5,-6.1,-21.5,-10.2,21.5,0.1
C[C@]12CC[C@H]3C(=CCc4cc(O)ccc43)[C@@H]1CCC2=O,-7.3,1.4,-22.8,-42.7,22.8,0.2
CC1(C)C2CCC(C2)C1(C)N=C1OC(CCl)CS1 (stereo unspecified),-5.7,-8.1,-3.7,-21.9*,3.7,1.4
COc1ccc2cc(CN(CC3CCCO3)S(=O)(=O)c3ccccc3)c(=O)[nH]c2c1 (stereo unspecified),4.0,-10.6,11.5,/,-11.5,/
